Data reported in ChEMBL document CHEMBL3272012, “5-(Tetradecyloxy)-2-furancarboxylic acid and related hypolipidemic fatty acid-like alkyloxyarylcarboxylic acids” (J Med Chem, 1977).
One block for each molecule: values may come before it.

Columns and labels:
Rattus norvegicus [1] = experiment: Hypolipidemic activity in Wistar rat assessed as reduction in plasma triglyceride level at 489 umol/kg/day administered through diet for 10 days; format: functional; conditions: 240 h
Rattus norvegicus [2] = experiment: Increase in liver weight in Wistar rat at 489 umol/kg/day administered through diet for 10 days; format: ADME, organism-based; conditions: in vivo, po, 240 h
Rattus norvegicus [3] = experiment: Increase in cholesterol level in Wistar rat liver at 489 umol/kg/day administered through diet for 10 days; format: ADME, organism-based; conditions: in vivo, po, 240 h
Rattus norvegicus [4] = experiment: Hypolipidemic activity in Wistar rat assessed as reduction in plasma cholesterol level at 489 umol/kg/day administered through diet for 10 days; format: functional; conditions: 240 h
How it was run: (§1)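 Young male Wistar rats, 170-190 g initial weight, groups of six, given compound mixed thoroughly into Purina Lab Chow ad libitum for 4 or 10 days as stated. Daily dose calculated from food consumption and body weight. Bled by cardiac puncture at end of treatment; plasma cholesterol measured by automated procedure. Expressed as percent reduction versus simultaneous untreated control group; Student's t test.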

Rattus norvegicus [5] = experiment: Hypolipidemic activity in Wistar rat assessed as reduction in plasma cholesterol level at 496 umol/kg/day administered through diet for 4 days; format: functional; conditions: 96 h; how it was run: as §1
Rattus norvegicus [6] = experiment: Hypolipidemic activity in Wistar rat assessed as reduction in plasma triglyceride level at 460 umol/kg/day administered through diet for 10 days; format: functional; conditions: 240 h
Rattus norvegicus [7] = experiment: Increase in liver weight in Wistar rat at 460 umol/kg/day administered through diet for 10 days; format: ADME, organism-based; conditions: in vivo, po, 240 h
Rattus norvegicus [8] = experiment: Increase in liver weight in Wistar rat at 496 umol/kg/day administered through diet for 4 days; format: ADME, organism-based; conditions: in vivo, po, 96 h
Rattus norvegicus [9] = experiment: Increase in cholesterol level in Wistar rat liver at 460 umol/kg/day administered through diet for 10 days; format: ADME, organism-based; conditions: in vivo, po, 240 h
Rattus norvegicus [10] = experiment: Increase in cholesterol level in Wistar rat liver at 496 umol/kg/day administered through diet for 4 days; format: ADME, organism-based; conditions: in vivo, po, 96 h
Rattus norvegicus [11] = experiment: Hypolipidemic activity in Wistar rat assessed as reduction in plasma triglyceride level at 496 umol/kg/day administered through diet for 4 days; format: functional; conditions: 96 h
Rattus norvegicus [12] = experiment: Hypolipidemic activity in Wistar rat assessed as reduction in plasma cholesterol level at 460 umol/kg/day administered through diet for 10 days; format: functional; conditions: 240 h; how it was run: as §1
Rattus norvegicus [13] = experiment: Increase in cholesterol level in Wistar rat liver at 444 umol/kg/day administered through diet for 10 days; format: ADME, organism-based; conditions: in vivo, po, 240 h
Rattus norvegicus [14] = experiment: Hypolipidemic activity in Wistar rat assessed as reduction in plasma triglyceride level at 444 umol/kg/day administered through diet for 10 days; format: functional; conditions: 240 h
Rattus norvegicus [15] = experiment: Increase in liver weight in Wistar rat at 444 umol/kg/day administered through diet for 10 days; format: ADME, organism-based; conditions: in vivo, po, 240 h
Rattus norvegicus [16] = experiment: Hypolipidemic activity in Wistar rat assessed as reduction in plasma cholesterol level at 444 umol/kg/day administered through diet for 10 days; format: functional; conditions: 240 h; how it was run: as §1
Rattus norvegicus [17] = experiment: Hypolipidemic activity in Wistar rat assessed as reduction in plasma triglyceride level at 453 umol/kg/day administered through diet for 4 days; format: functional; conditions: 96 h
Rattus norvegicus [18] = experiment: Hypolipidemic activity in Wistar rat assessed as reduction in plasma triglyceride level at 462 umol/kg/day administered through diet for 10 days; format: functional; conditions: 240 h
Rattus norvegicus [19] = experiment: Increase in cholesterol level in Wistar rat liver at 462 umol/kg/day administered through diet for 10 days; format: ADME, organism-based; conditions: in vivo, po, 240 h
Rattus norvegicus [20] = experiment: Hypolipidemic activity in Wistar rat assessed as reduction in plasma cholesterol level at 462 umol/kg/day administered through diet for 10 days; format: functional; conditions: 240 h; how it was run: as §1
Rattus norvegicus [21] = experiment: Increase in liver weight in Wistar rat at 453 umol/kg/day administered through diet for 4 days; format: ADME, organism-based; conditions: in vivo, po, 96 h
Rattus norvegicus [22] = experiment: Increase in liver weight in Wistar rat at 462 umol/kg/day administered through diet for 10 days; format: ADME, organism-based; conditions: in vivo, po, 240 h
Rattus norvegicus [23] = experiment: Hypolipidemic activity in Wistar rat assessed as reduction in plasma cholesterol level at 453 umol/kg/day administered through diet for 4 days; format: functional; conditions: 96 h; how it was run: as §1

- Activity (Rattus norvegicus [2]): 19%
- Activity (Rattus norvegicus [3]): 43%
Structure (SMILES): CCCCCCCCCCOc1ccc(C(=O)OC)cc1
- inhibition in vivo at 489 µmol/kg (Rattus norvegicus [1]): 94%
- inhibition in vivo at 489 µmol/kg (Rattus norvegicus [4]): 36%

- Activity (Rattus norvegicus [7]): 20%
- Activity (Rattus norvegicus [8]): 20%
- Activity (Rattus norvegicus [9]): 6%
- Activity (Rattus norvegicus [10]): 9%
Structure (SMILES): CCCCCCCCCCCCCOc1ccc(C(=O)OC)cc1
- inhibition in vivo at 496 µmol/kg (Rattus norvegicus [5]): 27%
- inhibition in vivo at 460 µmol/kg (Rattus norvegicus [6]): 70%
- inhibition in vivo at 496 µmol/kg (Rattus norvegicus [11]): 31%
- inhibition in vivo at 460 µmol/kg (Rattus norvegicus [12]): 25%

- Activity (Rattus norvegicus [13]): 41%
- Activity (Rattus norvegicus [15]): 23%
Structure (SMILES): CCCCCCCCCCCOc1ccc(C(=O)OC)cc1
- inhibition in vivo at 444 µmol/kg (Rattus norvegicus [14]): 88%
- inhibition in vivo at 444 µmol/kg (Rattus norvegicus [16]): 45%

- Activity (Rattus norvegicus [19]): 12%
- Activity (Rattus norvegicus [21]): 0%
- Activity (Rattus norvegicus [22]): 0%
Structure (SMILES): CCCCCCCCCCCCCCOc1cccc(C(=O)OC)c1
- inhibition in vivo at 453 µmol/kg (Rattus norvegicus [17]): 51%
- inhibition in vivo at 462 µmol/kg (Rattus norvegicus [18]): 59%
- inhibition in vivo at 462 µmol/kg (Rattus norvegicus [20]): 24%
- inhibition in vivo at 453 µmol/kg (Rattus norvegicus [23]): 0%
